In all, about 11,000 compounds went through this assay and about 510 (4.6%) were called active. This excerpt belongs to a sample that is enriched for actives. Values without a mark were called inactive.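 Rule for the calls: active = inhibition of at least 40% at 10 µM in either of the two replicates; inactive = the rest.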
System: intestinal alkaline phosphatase [Mus musculus]
Test: inhibitors of mouse IAP, confirmation, biochemical, luminescence, single concentration (AID 434971);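 note: plate controls were DMSO wells with enzyme for no effect and buffer wells lacking enzyme for full effect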
Conditions: purified mouse IAP, CDP-Star luminescence, 30 min; at 10 µM; stronger effect = higher value
Procedure, shortened: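 Test system: mouse IAP enzyme / Times: 30 min reaction at room temperature / Detection: luminescence / Controls: no-enzyme negative control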

Structure (SMILES) | inhibition
Cc1cc(C)cc(NC(=S)NC2CC3CCCC(C2)N3Cc2cccs2)c1 (centres undefined) | -150%
O=C1NC(=O)N(Cc2ccco2)C(=O)/C1=C\c1cccn1CCOc1ccccc1 | 50.6% (active)
COc1ccc(N2C(=O)/C(=C/c3ccco3)C(=O)NC2=S)cc1 | 43.2% (active)
O=C1NC(=O)N(Cc2ccco2)C(=O)/C1=C\c1ccc(-c2ccc(F)cc2)o1 | 83.5% (active)
